In ChEMBL document CHEMBL4825764, “Flavonoid Monomers as Potent, Nontoxic, and Selective Modulators of the Breast Cancer Resistance Protein (ABCG2)” (J Med Chem, 2021):
Activity calls are given as the source filed them. The calls are words filed in the database; no cut-off is given here.

Legend:
Homo sapiens [1] = organism: Homo sapiens; assay: Selectivity index, ratio of EC50 for inhibition of MRP1 (unknown origin) expressed in 2008/MRP1 cells assessed as reversal of doxorubicin resistance to EC50 for inhibition of BCRP (unknown origin) transfected in HEK293/R2 cells assessed as reversal of topotecan resistance; type: cell-based
Summary of the method: (§1)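 Selectivity index is the EC50 against the other transporter's line divided by the EC50 in the BCRP line. All values come from 5-day MTS reversal assays. These use topotecan in HEK293/R2 (0–2000 nM) or MCF7-MX100 (0–100 μM), doxorubicin in 2008/MRP1, and paclitaxel in LCC6MDR, each with modulator at 0–1000 nM.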

Homo sapiens [2] = organism: Homo sapiens; assay: Selectivity index, ratio of EC50 for inhibition of P-gp (unknown origin) expressed in LCC6MDR cells assessed as reversal of paclitaxel resistance to EC50 for inhibition of BCRP (unknown origin) transfected in HEK293/R2 cells assessed as reversal of topotecan resistance; type: cell-based; summary of the method: as §1
L929 = assay: Cytotoxicity against mouse L929 cells assessed as reduction in cell viability; type: cell-based
BCRP (ABCG2) [3] = molecular target: T1, BCRP (ABCG2) (Homo sapiens, UniProt Q9UNQ0); assay: Inhibition of BCRP (unknown origin) expressed in HEK293/R2 cells assessed as conformational change by measuring increase in 5D3 shift at 1 uM preincubated for 15 mins followed by FITC mouse antihuman BCRP antibody addition measured after 30 mins by flow cytometry analysis; type: cell-based; details: HEK293/R2 cells expressing BCRP, time 45 min
T1 sequence (Q9UNQ0 whole entry): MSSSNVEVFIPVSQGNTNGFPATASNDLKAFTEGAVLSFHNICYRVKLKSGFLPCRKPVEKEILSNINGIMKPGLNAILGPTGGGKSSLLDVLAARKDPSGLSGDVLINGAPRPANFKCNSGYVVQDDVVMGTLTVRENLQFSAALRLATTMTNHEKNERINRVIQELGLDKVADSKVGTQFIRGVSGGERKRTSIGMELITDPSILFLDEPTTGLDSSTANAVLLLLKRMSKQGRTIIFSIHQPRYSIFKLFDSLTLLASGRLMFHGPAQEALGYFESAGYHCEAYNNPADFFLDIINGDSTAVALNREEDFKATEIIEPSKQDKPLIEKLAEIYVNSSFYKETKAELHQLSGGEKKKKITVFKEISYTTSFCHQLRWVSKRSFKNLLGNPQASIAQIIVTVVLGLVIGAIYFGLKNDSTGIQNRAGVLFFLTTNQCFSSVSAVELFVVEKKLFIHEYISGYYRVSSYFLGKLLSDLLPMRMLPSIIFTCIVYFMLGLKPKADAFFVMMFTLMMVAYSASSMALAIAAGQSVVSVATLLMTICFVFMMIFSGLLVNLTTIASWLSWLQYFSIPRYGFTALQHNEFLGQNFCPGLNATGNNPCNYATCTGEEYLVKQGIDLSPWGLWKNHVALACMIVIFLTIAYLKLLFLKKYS
Summary of the method: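 5 × 10^5 HEK293/R2 cells in FACS buffer were shaken 15 min at 37 °C with 1 μM compound. FITC 5D3 anti-BCRP was then added for 30 min at 37 °C and fluorescence read by flow cytometry on FL1. Compound-only background was subtracted and the untreated DMSO shift removed. Result is % of the 1 μM Ko143-induced shift.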

2008 = assay: Selectivity index, ratio of EC50 for inhibition of MRP1 (unknown origin) expressed in 2008/MRP1 cells assessed as reversal of doxorubicin resistance to Inhibition of BCRP (unknown origin) expressed in MCF7/MX100 cells assessed as reversal of topotecan resistance; type: cell-based; details: Homo sapiens; summary of the method: as §1
Homo sapiens [4] = organism: Homo sapiens; assay: Selectivity index, ratio of EC50 for inhibition of P-gp (unknown origin) expressed in LCC6MDR cells assessed as reversal of paclitaxel resistance to EC50 for Inhibition of BCRP (unknown origin) expressed in MCF7/MX100 cells assessed as reversal of topotecan resistance; type: cell-based; summary of the method: as §1
BCRP (ABCG2) [5] = molecular target: T1, BCRP (ABCG2); assay: Inhibition of BCRP (unknown origin) expressed in HEK293/R2 cells assessed as conformational change by measuring increase in 5D3 shift at 10 uM preincubated for 15 mins followed by FITC mouse antihuman BCRP antibody addition measured after 30 mins by flow cytometry analysis; type: cell-based; details: HEK293/R2 cells expressing BCRP, time 45 min
Summary of the method: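 HEK293/R2 cells (5 x 10⁵) in FACS buffer (0.1 % BSA, 1 mM EDTA in PBS) were pre-incubated with compound for 15 min at 37 °C with shaking. FITC anti-human BCRP antibody (clone 5D3) was then added for 30 min at 37 °C. Cells were washed and read by flow cytometry (FL1, 50,000 events). Compound-only FITC background and the DMSO-control signal were subtracted, and the shift was expressed as % of the 1 µM Ko143 shift.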

[6] = molecular target: T2, Broad substrate specificity ATP-binding cassette transporter ABCG2 (Homo sapiens, UniProt Q9UNQ0); assay: Inhibition of BCRP (unknown origin) expressed in human HEK293/R2 cells assessed as increase in intracellular mitoxantrone accumulation by measuring fold change at 1 uM after 2 hrs in presence of mitoxantrone by flow cytometry analysis relative to control; type: cell-based; details: hek293/r2, 2 h
T2 sequence (Q9UNQ0 whole entry): T1 sequence (Q9UNQ0 whole entry)
Summary of the method: (§2)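 5 × 10^5 HEK293/pcDNA3.1 or HEK293/R2 cells in 1 mL were incubated 2 hr at 37 °C with 50 μM topotecan or 5 μM mitoxantrone plus 1 or 2 μM modulator, with DMSO as the vehicle control. Cells were washed in cold PBS and resuspended in FACS buffer. Flow cytometry read FL1 (topotecan) or FL4 (mitoxantrone) over 50,000 events, normalized to wild-type cells.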

[7] = molecular target: T2, Broad substrate specificity ATP-binding cassette transporter ABCG2; assay: Inhibition of BCRP (unknown origin) expressed in human HEK293/R2 cells assessed as increase in intracellular mitoxantrone accumulation by measuring fold change at 2 uM after 2 hrs in presence of mitoxantrone by flow cytometry analysis relative to control; type: cell-based; details: hek293/r2, 2 h; summary of the method: as §2
[8] = molecular target: T2, Broad substrate specificity ATP-binding cassette transporter ABCG2; assay: Inhibition of BCRP (unknown origin) expressed in wild type HEK293/pcDNA3.1 cells assessed as increase in intracellular topotecan accumulation at 1 to 2 uM after 2 hrs in presence of topotecan by flow cytometry analysis relative to control; type: cell-based; details: hek293, 2 h, dose 1-2 µM; summary of the method: as §2
[9] = molecular target: T2, Broad substrate specificity ATP-binding cassette transporter ABCG2; assay: Inhibition of BCRP (unknown origin) expressed in human HEK293/R2 cells assessed as increase in intracellular topotecan accumulation by measuring fold change at 2 uM after 2 hrs in presence of topotecan by flow cytometry analysis relative to control; type: cell-based; details: hek293/r2, 2 h; summary of the method: as §2
[10] = molecular target: T2, Broad substrate specificity ATP-binding cassette transporter ABCG2; assay: Inhibition of BCRP (unknown origin) expressed in wild type HEK293/pcDNA3.1 cells assessed as increase in intracellular mitoxantrone accumulation at 1 to 2 uM after 2 hrs in presence of mitoxantrone by flow cytometry analysis relative to control; type: cell-based; details: hek293, 2 h, dose 1-2 µM; summary of the method: as §2
Homo sapiens [11] = organism: Homo sapiens; assay: Selectivity index, ratio of EC50 for inhibition of MRP1 (unknown origin) expressed in 2008/MRP1 cells assessed as reversal of mitoxantrone resistance to EC50 for inhibition of BCRP (unknown origin) expressed in HEK293/R2 cells assessed as reversal of mitoxantrone resistance; type: cell-based
Summary of the method: (§3)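 Selectivity index is the EC50 in 2008/MRP1 or LCC6MDR divided by the EC50 in HEK293/R2. All three lines were measured by 5-day mitoxantrone co-incubation with modulator, with MTS/PMS read-out at 490 nm.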

Homo sapiens [12] = organism: Homo sapiens; assay: Selectivity index, ratio of EC50 for inhibition of P-gp (unknown origin) expressed in LCC6MDR cells assessed as reversal of mitoxantrone resistance to EC50 for inhibition of BCRP (unknown origin) expressed in HEK293/R2 cells assessed as reversal of mitoxantrone resistance; type: cell-based; summary of the method: as §3
[13] = molecular target: T2, Broad substrate specificity ATP-binding cassette transporter ABCG2; assay: Inhibition of BCRP (unknown origin) expressed in human HEK293/R2 cells assessed as increase in intracellular topotecan accumulation by measuring fold change at 1 uM after 2 hrs in presence of topotecan by flow cytometry analysis relative to control; type: cell-based; details: hek293/r2, 2 h; summary of the method: as §2
HEK293 = assay: Effect on BCRP protein expression in human HEK293/R2 cells at 1 to 3 uM after 24 hrs by flow cytometric analysis; type: functional, cell-based; details: dose 1-3 µM
Summary of the method: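 HEK293/R2 and HEK293/pcDNA3.1 cells were exposed to 0, 1 or 3 μM compound for 24 hr, with 0.1–0.3% DMSO as solvent control. Cells were trypsinized and stained with FITC anti-human BCRP for 45 min at 4 °C, with an IgG2b-FITC isotype control. Surface signal was read by flow cytometry on FL1 over 50,000 events.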

Row | Structure (SMILES) | Ratio EC50 (Homo sapiens [1]) | Ratio EC50 (Homo sapiens [2]) | IC50 (L929) | Ratio EC50 2008 | Ratio EC50 (Homo sapiens [4]) | also measured
1 | COC(=O)c1cccc(COc2c(-c3ccc(OCCOCCOCCn4cc(CCN5C(=O)c6ccccc6C5=O)nn4)cc3)oc3ccccc3c2=O)c1 | 6 | 6 | > 100 µM | – | – | –
2 | COc1cc2c(cc1OC)CN(CCc1ccc(NC(=O)c3cccc4c(=O)c5cccc(OC)c5[nH]c34)cc1)CC2 | – | – | – | – | – | inhibition at 0.5 h, 1 µM (BCRP (ABCG2) [3]): 100%
3 | COC(=O)c1cccc(COc2c(-c3ccc(OCCOCCOCCN=[N+]=[N-])cc3)oc3ccccc3c2=O)c1 | 118 | 35 | 28.4 µM | 60 | 18 | –
4 | COC(=O)c1cccc(COc2c(-c3ccc(OCCOCCN=[N+]=[N-])cc3)oc3ccccc3c2=O)c1 | 12 | 12 | 67.5 µM | 20 | 20 | –
5 | COC(=O)c1cccc(COc2c(-c3ccc(OCCOCCn4cc(CNc5ccccc5)nn4)cc3)oc3ccccc3c2=O)c1 | 38 | 38 | > 100 µM | 23 | 23 | –
6 | COC(=O)c1cccc(COc2c(-c3ccc(OCCOCCn4cc(CCN5C(=O)c6ccccc6C5=O)nn4)cc3)oc3ccccc3c2=O)c1 | 22 | 22 | > 100 µM | 10 | 10 | –
7 | COC(=O)c1cccc(COc2c(-c3ccc(OCCCCc4cn(CCOCCO)nn4)cc3)oc3ccccc3c2=O)c1 | 100 | 61 | 13.3 µM | 36 | 22 | –
8 | COC(=O)c1cccc(COc2c(-c3ccc(OCCOCCOCCn4cc(CN(C)Cc5ccccc5)nn4)cc3)oc3ccccc3c2=O)c1 | 62 | 51 | > 100 µM | 35 | 29 | –
9 | CCOc1ccc(-c2nc3cc(-c4nc5cc(N6CCN(C)CC6)ccc5[nH]4)ccc3[nH]2)cc1 | – | – | – | – | – | inhibition at 0.5 h, 10 µM (BCRP (ABCG2) [5]): 19%
10 | COC(=O)c1cccc(COc2c(-c3ccc(OCCOCCOCCn4cc(CCCCOc5ccc(C=O)cc5)nn4)cc3)oc3ccccc3c2=O)c1 | 46 | 53 | 37.8 µM | 23 | 26 | –
11 | COC(=O)c1cccc(COc2c(-c3ccc(OCCOCCn4cc(CN(Cc5ccccc5)Cc5ccccc5)nn4)cc3)oc3ccccc3c2=O)c1 | 31 | 31 | > 100 µM | 34 | 34 | –
12 | C#CCCCCOc1ccc(-c2oc3ccccc3c(=O)c2OCc2cccc(C(=O)OC)c2)cc1 | 23 | 19 | > 100 µM | 30 | 24 | –
13 | COC(=O)c1cccc(COc2c(-c3ccc(OCCOCCn4cc(CN(C)Cc5ccccc5)nn4)cc3)oc3ccccc3c2=O)c1 | 67 | 67 | > 100 µM | 286 | 286 | fold change (FC) [6]: 6.2; fold change (FC) [7]: 6.3; inhibition (INH) [8]: Not Active; fold change (FC) [9]: 7; inhibition (INH) [10]: Not Active; Ratio EC50 (Homo sapiens [11]): 40; Ratio EC50 (Homo sapiens [12]): 38; fold change (FC) [13]: 7.2; Activity (HEK293): inactive
14 | O=c1c(O)c(-c2ccc(O)c(O)c2)oc2cc(O)cc(O)c12 [QUERCETIN] | – | – | – | – | – | inhibition at 0.5 h, 10 µM (BCRP (ABCG2) [5]): 39%
15 | COC(=O)c1cccc(COc2c(-c3ccc(OCCOCCOCCn4cc(CN(CCO)Cc5ccccc5)nn4)cc3)oc3ccccc3c2=O)c1 | 714 | 220 | > 100 µM | 625 | 193 | fold change (FC) [6]: 6.5; fold change (FC) [7]: 5.8; inhibition (INH) [8]: Not Active; fold change (FC) [9]: 7; inhibition (INH) [10]: Not Active; Ratio EC50 (Homo sapiens [11]): 4; Ratio EC50 (Homo sapiens [12]): 5; fold change (FC) [13]: 7.1; Activity (HEK293): inactive
